Jurkat NFkB inh = inhibitors of induced NF-kB luciferase reporter, primary screen, TCR NF-kB activation inhibitor project, cell-based, luminescence, uHTS | Jurkat, PMA/ionomycin-induced NF-kB luciferase reporter | inhibition, % at 4 µM | actives 0.53% (n = 330,000) | AID 435003, 2010; in the data active means inhibition above about 50%
697 NFkB inh = inhibitors of PMA/ionomycin-induced NF-kB reporter, 697 cells, primary screen, B-cell NF-kB inhibitor project, cell-based, luminescence, uHTS. actives 0.33% (n = 330,000). AID 435022, 2010. 697 B-cell NF-kB luciferase reporter, 16 h. inhibition, % at 4 µM; in the data active means inhibition above about 35%
UPR XBP1 act = activators of adaptive XBP1 UPR arm, primary screen, cell-based, CHO-XBP1 luciferase reporter, luminescence, uHTS. IRE1-XBP1 UPR activation; percent of tunicamycin response, DMSO as zero. AID 463104, 2010. actives 0.33% (n = 330,000). activation, % at 20 µM;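 active means versus positive control, 20 µM dose yields 30% or more activation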;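 further: 100% = tunicamycin at 10 µg/mL and 0% = DMSO only wells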
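Material: CHO cell line with stable XBP1 luciferase reporter; buffer or medium: F12 medium containing 10% fetal bovine serum; compound: single point, 20 µM final compound, 1% DMSO; incubation: 6 h treatment, 37 °C; measured by: glow luminescence from Steady-Glo reagent; evaluation: activation, % of tunicamycin; control set: tunicamycin high, DMSO low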
UPR CHOP act = activators of apoptotic CHOP UPR arm, primary screen, cell-based, CHO-CHOP luciferase reporter, luminescence, uHTS. UPR activation; percent of tunicamycin response over DMSO baseline. AID 449763, 2010. actives 0.34% (n = 330,000). activation, % at 10 µM;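 active means at 10 µM dose, activation of 40% or more, normalized to positive control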;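 further: 100% = tunicamycin at 10 µg/mL and 0% = DMSO alone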
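Test system: CHO-CHOP cells, stable luciferase reporter of PERK-eIF2a-CHOP signalling | Quantity: 500 CHO-CHOP cells per well | Buffer or medium: F12 plus 10% serum | Compound dosing: 10 µM single point, 0.5% DMSO | Schedule: 6 h compound treatment, 37 °C | Signal: Luciferase luminescence | Control set: Tunicamycin high control, DMSO low control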
CHOP inhibitor = inhibitors of CHOP promoter induction, primary screen, cell-based, unfolded protein response, luciferase reporter; CHO-K1 CHOP-promoter luciferase, tunicamycin-induced, 15-18 h; inhibition, % at 10 µM; actives 3.8% (n = 220,000); AID 2732, 2010;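 active means compounds that reduced the stress-induced luciferase reporter signal by more than about 70% of percent inhibition, limit read from the data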;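 further: 0% = tunicamycin plus vehicle and 100% = wells without tunicamycin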
Jurkat NFkB conf = PMA/ionomycin-induced NF-kB reporter inhibitors, Jurkat retest, confirmation, T-cell NF-kB inhibitor project, cell-based, luminescence, single concentration; Jurkat NF-kB luciferase, 16 h; inhibition, % at 4 µM; actives 27% (n = 2,700); shares compounds with Jurkat NFkB inh;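 active means inhibition reaching about 45% at 4 µM in either replicate, limit read from the data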;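 further: plate controls were PMA/ionomycin stimulated DMSO wells for no effect and unstimulated DMSO wells for full effect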
Active calls of the source: *; x = no result shown. This excerpt belongs to a sample that is enriched for hits.

SMILES	Jurkat NFkB inh	697 NFkB inh	UPR XBP1 act	UPR CHOP act	CHOP inhibitor	Jurkat NFkB conf
CC1=C(C#N)C(c2cn(-c3ccccc3)nc2-c2cccs2)C(C#N)=C(C)N1	53.5*	-29.8	0.6	0.0	32.4	-7.9
COc1cc(NC(=O)c2ccco2)c(OC)cc1NC(=O)Nc1ccc(Cl)cc1	-9.8	13.3	-1.3	7.9	-14.4	x
C/C(=N\NC(=O)CNC(=O)C1COc2ccccc2O1)c1ccco1 (centres undefined)	11.7	16.4	-2.6	1.3	x	x
Cc1c(C(=O)NC2=NCCS2)oc2ccccc12	-168.6	-123.1	-2.5	-2.1	30.8	-96.5
O=c1c2ccccc2oc2cc(NCCCn3ccnc3)ccc12	-177.7	-217.8	-1.1	2.1	x	-83.9
CCN(CC)CC(=O)Nc1ccc(-c2nc3cc(NC(=O)CN(CC)CC)ccc3o2)cc1	-55.3	-21.0	-2.0	-0.2	5.7	x
COc1ccccc1N1CCN(C(c2cc3ccc(C)cc3[nH]c2=O)c2nnnn2C2CCCC2)CC1 (centres undefined)	15.1	23.1	0.0	1.1	34.1	x
CCCNS(=O)(=O)c1ccc(OCC(=O)Nc2ccc3c(c2)OCCO3)c(C)c1	8.6	-25.3	-2.0	-0.7	x	x
COc1ccc2c(Cn3cnc4cc([N+](=O)[O-])ccc4c3=O)cc(=O)oc2c1	70.4*	15.2	0.2	0.4	19.3	11.1
CCOc1ccccc1C1CC(=O)Nc2cc3c(cc21)OCCO3 (centres undefined)	69.9*	-4.8	7.4	2.2	x	56.9*
CC(C)CC(=O)Nc1ccc2nn(-c3ccccc3)nc2c1	-182.7	-157.6	2.8	7.1	28.2	-111.5
CCOc1ccc2nc(SCC(=O)Nc3ccc4[nH]c(=O)[nH]c4c3)[nH]c2c1	-3.9	-8.1	-2.4	0.0	x	x
O=C(CN1C(=O)NC2(CCCCC2)C1=O)N1CCN(c2ncccn2)CC1	13.7	12.9	1.6	1.1	x	x
Cc1cccc(NC(=O)N2C3CCCC2CC(NC(=O)C(C)(C)C)C3)c1 (centres undefined)	-6.6	-14.3	-3.3	-0.8	x	x
CCCOc1ccc(CNC(=S)N/N=C/c2ccc([N+](=O)[O-])cc2)cc1	11.4	-1.2	3.4	0.7	-6.8	x
COc1ccc(/C=N/NS(=O)(=O)c2ccc(C)cc2)cc1OC(=O)c1ccccc1	4.8	22.0	0.3	-2.9	58.8	x
CC(=O)Nc1ccc(-c2cc(NC(C)=O)n(-c3ccccc3)n2)cc1	-11.1	-9.7	-0.1	-0.5	-9.6	x
O=c1c(C(c2ccc(F)cc2)c2c(O)nc3n(c2=O)CCS3)c(O)nc2n1CCS2	9.0	13.7	2.2	-2.6	14.5	x
COc1ccccc1NC(=O)Cn1ncc2c1-c1ccccc1OC2	-1.0	-40.6	-1.4	-0.2	16.2	x
Cc1cccc(CS(=O)(=O)Cc2ccc(C(=O)NCc3cccs3)o2)c1	-12.0	2.5	-0.7	-0.5	12.1	x
CC(C)c1ccc(-n2nc3ccc(N)cc3n2)cc1	-168.9	-95.2	2.7	-1.2	53.6	-40.7
O=C(Nc1ccncc1)C1CCCN(S(=O)(=O)c2cccc3cccnc23)C1 (centres undefined)	63.0*	-83.6	5.6	-1.7	x	48.0
CCSc1nnc(-c2ccc(OC)cc2)o1	-74.3	-98.0	-3.6	1.3	60.6	x
CCOC(=O)c1c(-c2ccccc2)oc2ccc(OCC(O)CNCCN(C)C)cc12 (centres undefined)	56.0*	6.5	14.5	3.9	x	13.3
O=C(NCc1ccco1)/C(=C\C=C\c1ccccc1)NC(=O)c1ccccc1Br	1.6	-3.1	5.1	0.8	39.9	x
SMILES	Jurkat NFkB inh	697 NFkB inh	UPR XBP1 act	UPR CHOP act	CHOP inhibitor	Jurkat NFkB conf
CCc1cccc2c(C(=S)N3CCCC3)c[nH]c12	5.5	13.1	4.9	0.6	-17.5	x
O=C(COC(=O)CC1CC2CCC1C2)Nc1ccccc1Cl (centres undefined)	-0.7	3.2	-1.2	-0.7	x	x
CS(=O)(=O)Nc1ccc(C2=NN(C(=O)CCCC(=O)O)C(c3cccs3)C2)cc1 (centres undefined)	-14.3	-7.1	1.9	-0.5	x	x
CCOc1ccccc1C1CC(=O)Nc2cc(C)c(C)cc21 (centres undefined)	52.1*	-53.1	-6.2	0.2	x	38.5
CCOc1ccc(NC(=O)COC(=O)CN2CCCCCC2=O)cc1	7.4	-10.7	-2.0	0.3	x	x
CC(C)CCN(C(=O)CCSc1ccc(F)cc1)c1c(N)n(Cc2ccccc2)c(=O)[nH]c1=O	-3.5	-9.4	0.6	-0.3	x	x
COc1ccccc1CNS(=O)(=O)c1ccc(-c2cnc(C3CC3)o2)cc1	51.0*	-54.2	-0.5	-0.1	x	50.2*
Cc1nc2ccccc2c2c1CC(C(C)(Cl)Br)O2 (centres undefined)	55.5*	-44.7	-0.7	3.3	47.3	56.1*
COc1ccc(NC(=O)c2cc(S(=O)(=O)NCC3COc4ccccc4O3)ccc2F)cc1 (centres undefined)	1.1	16.6	-4.5	0.7	44.6	x
C#CCCc1ccccc1/C=[N+](/C)[O-]	-20.3	4.1	1.2	0.8	x	x
Cc1ccc(C(=O)NNC(=O)CSc2nc(N)cc(N)n2)cc1	14.3	3.8	-0.5	0.5	8.7	x
CC1CCC(NC(=O)CSc2nnnn2C)CC1 (centres undefined)	-11.5	-1.3	2.4	0.6	x	x
Cc1ccccc1NC(=O)CSc1nc(COc2ccccc2)nc2ccccc12	0.3	-20.8	-2.6	0.5	26.2	x
O=C(Nc1cccc(O)c1)c1cc(-c2cccs2)on1	-151.8	12.9	-5.3	4.4	x	-35.8
Cc1cc(C)c([N+](=O)[O-])cc1-c1ccc(/C=N/c2c(-c3ccco3)nc3ccccn23)o1	-5.3	-4.5	3.2	2.0	-19.2	x
CCOc1cc(CNCCc2ccc(S(N)(=O)=O)cc2)ccc1OCc1ccc(Cl)cc1	54.1*	-11.8	16.1	11.8	89.5*	8.7
CC(C)(C)c1ccc(C(=O)Nc2ccc(Cl)cc2)cc1	-161.4	-188.0	-1.0	4.5	6.4	-115.7
Cc1ccc2nc(/C(C#N)=C\c3ccc([N+](=O)[O-])o3)[nH]c2c1	58.6*	-55.4	-8.7	-8.4	-15.2	15.7
CSc1nc(N)n2nc(-c3ccc(Cl)cc3)cc2n1	-165.5	-205.7	9.7	6.7	-23.6	-90.2
CCOc1ccccc1NS(=O)(=O)c1ccc(-c2cnc(C3CC3)o2)cc1	55.3*	-81.4	3.3	2.0	x	58.2*
Cc1cc(C)n(CCC(=O)N/N=C/c2ccc(O)cc2)n1	-1.3	-20.7	-2.0	1.2	3.6	x
COc1cc(C(=O)NCCSc2ccc(Cl)cc2)cc(OC)c1OC	-19.0	-17.0	-2.5	-0.8	x	x

Compound activity deposited in PubChem BioAssay by several laboratories.
